Rows were chosen to be rich in hits. Some 2.8% of all compounds tested hit in one or more screens of this group.
PAFAH1B2 inh: blocks human PAF acetylhydrolase 1b catalytic subunit 2 | inhibition, % at 3.39 µM | 340,000 tested, 1.2% active | P68402 | recombinant PAFAH1B2, FP-rhodamine activity probe, fluorescence polarization;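 active = inhibition above the mean of all tested compounds plus 3 SD, cut at about 24% in these data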;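 note: 0% = enzyme with DMSO and 100% = wells lacking PAFAH1B2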
PAFAH1B3 FP inh: inhibitors of human PAFAH1B3 | Q15102 | recombinant PAFAH1B3, FP-rhodamine probe, fluorescence polarization | inhibition, % at 3.39 µM | 340,000 tested, 0.28% active;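 active = inhibition above the screen-wide average of all tested compounds plus 3 SD, cut at about 25% in these data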;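 note: 0% = enzyme with DMSO only and 100% = wells lacking PAFAH1B3 protein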
Target sequence (Q15102 whole entry, looked up): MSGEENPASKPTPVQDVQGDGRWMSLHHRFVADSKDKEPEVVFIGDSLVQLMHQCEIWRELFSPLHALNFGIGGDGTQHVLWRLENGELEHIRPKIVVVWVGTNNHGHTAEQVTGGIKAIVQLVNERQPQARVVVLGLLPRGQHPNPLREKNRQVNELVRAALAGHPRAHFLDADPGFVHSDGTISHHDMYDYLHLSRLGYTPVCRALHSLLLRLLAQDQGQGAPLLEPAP
HTRA1 inhibitor: HTRA1 (human) protease inhibition. recombinant HTRA1, FP-rhodamine activity-based probe, fluorescence polarization. inhibition, % at 5.96 µM. 340,000 tested, 0.5% active. AID 504803; in the data active = inhibition above about 36%;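 note: 0% = enzyme with DMSO and 100% = wells lacking enzyme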
PAFAH2 FP inh: PAFAH2 (human) inhibition; Q99487; recombinant PAFAH2, FP-rhodamine activity probe, fluorescence polarization; inhibition, % at 3.39 µM; 340,000 tested, 0.99% active; AID 492956;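 active = inhibition above the mean over all tested compounds plus 3 SD, cut at about 30% in these data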;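 note: inhibitors block probe labeling of enzyme so polarization drops; 0% = enzyme with DMSO and 100% = wells lacking PAFAH2 protein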
ABHD4 inh: inhibits mouse alpha/beta hydrolase domain 4 | purified mABHD4, FP-Rh probe fluorescence polarization | inhibition, % at 8.92 µM | 370,000 tested, 0.54% active;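 active = inhibition exceeding the mean over every tested compound plus 3 SD, cut at about 30% in these data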;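 note: 0% = plate median of compound wells and 100% = S159A mutant with DMSO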
Target sequence (Q8VD66 whole entry, looked up, the tested form may be a part): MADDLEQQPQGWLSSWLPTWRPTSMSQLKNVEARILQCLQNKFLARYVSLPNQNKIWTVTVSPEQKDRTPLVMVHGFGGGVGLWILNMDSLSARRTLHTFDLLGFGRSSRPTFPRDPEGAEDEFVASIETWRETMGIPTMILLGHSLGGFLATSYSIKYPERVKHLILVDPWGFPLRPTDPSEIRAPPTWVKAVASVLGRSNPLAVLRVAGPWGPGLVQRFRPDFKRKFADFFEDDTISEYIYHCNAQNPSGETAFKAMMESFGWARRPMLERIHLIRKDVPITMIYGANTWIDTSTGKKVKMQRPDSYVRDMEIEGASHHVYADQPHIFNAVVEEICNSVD
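Test system: mouse ABHD4 enzyme, wild type. Reagent: FP-Rh fluorescent activity-based probe, added after compound pre-incubation. Timing: pre-incubation 45 min, probe exposure 60 min, at 25 °C. Technique: FP readout, ex 525 nm / em 598 nm. Benchmarks: high control S159A mutant with DMSO, low control median of compound wells.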
pPAFAH FP inh: pPAFAH (human) enzyme inhibition. recombinant pPAFAH, FP-rhodamine probe fluorescence polarization. inhibition, % at 3.39 µM. 330,000 tested, 1.5% active. AID 463082;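 active = inhibition above the mean inhibition across the screen plus 3 SD, cut at about 25% in these data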;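 note: inhibitors block binding of the rhodamine activity-based probe so polarization drops; 0% = enzyme with DMSO and 100% = wells lacking pPAFAH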
PAFAH2 confirm: PAFAH2 (human) inhibition, confirmed | shares compounds with PAFAH2 FP inh | recombinant PAFAH2, FP-rhodamine activity probe, fluorescence polarization | inhibition, % at 3.39 µM | 2,300 tested, 65% active;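 active = mean inhibition over three repeats above a set limit taken from the earlier primary screen, cut at about 30% in these data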;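 note: inhibitor blocks binding of rhodamine activity probe so polarization falls; 0% = enzyme with DMSO and 100% = wells lacking PAFAH2 protein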
* hit, by the source's call; x = no result given.

SMILES	PAFAH1B2 inh	PAFAH1B3 FP inh	HTRA1 inhibitor	PAFAH2 FP inh	ABHD4 inh	pPAFAH FP inh	PAFAH2 confirm
Cc1cc2c(NC(=O)CCCC(=O)O)cccc2nn1	1	1	-5	1	2	0	x
Cc1c(C(=O)OCC(=O)NC2CCCCC2)oc2ccccc12	2	10	-4	46*	-1	16	48*
O=C(COC(=O)/C=C/c1ccc(OC(F)F)cc1)NC1CCCC1	0	7	0	70*	-13	20	74*
O=C(Nc1nnc(SCc2ccccc2Cl)s1)C1COc2ccccc2O1 (stereo unspecified)	11	5	-3	52*	-8	5	41*
O=C(Nc1nc2nc(-c3ccccc3)cc(=O)n2[nH]1)c1ccccc1	5	6	-7	21	-6	14	x
COc1ccc(CN2CN3Cc4ccccc4C3CS2(=O)=O)cc1 (stereo unspecified)	x	x	x	x	-1	x	x
COc1cc(/C=C2\C(=O)NN(c3ccccc3)C2=O)cc([N+](=O)[O-])c1O	4	15	10	19	27	8	x
C[C@H]1[C@@H](OC(=O)NCc2ccco2)CC[C@@]23CCCN2C(=O)CCC[C@@H]13	x	x	x	x	-4	x	x
Cc1cc2c(=O)oc(-c3ccccc3Br)nc2s1	3	5	-70	69*	1	x	52*
COc1cc(/C=C/C(=O)OCC(=O)NCc2cccs2)ccc1OCC#N	1	-2	-1	53*	-2	6	52*
O=C(COC(=O)/C=C/c1ccc2c(c1)OCO2)NC1CC1	5	-5	-6	56*	-3	5	41*
CCOc1ccccc1C(=O)OCC(=O)Nc1cccc(S(=O)(=O)N2CCCC2)c1	9	10	-14	73*	-7	4	52*
Cc1cc(=O)[nH]c(SCC(=O)Nc2ccc(Cl)cc2)n1	x	x	x	x	0	x	x
Cc1ccccc1CN(C)C(=O)COC(=O)c1ccc2[nH]c(C)c(C)c2c1	1	14	-12	51*	9	1	31*
COc1ccc(C2OC(=O)c3ccccc3S2)cc1 (stereo unspecified)	3	5	1	86*	-9	4	78*
COC(=O)C1CN(Cc2cn(Cc3ccccc3)nn2)CCS(=O)(=O)N1Cc1ccccc1 (stereo unspecified)	x	x	x	x	7	x	x
CC(C)(C)C(=O)OC/C(N)=N/OC(=O)c1ccccc1	4	12	-5	44*	8	7	71*
O=C(COC(=O)/C=C/c1ccco1)NCc1ccc(Cl)cc1Cl	4	3	-11	77*	-1	7	63*
O=C(OCc1nc2ccccc2[nH]1)C12CC3CC(CC(C3)C1)C2	9	-7	-15	57*	-8	2	49*
Cc1ccc2c(c1)N(CCCC(=O)NCc1ccc(F)cc1)C(=O)CO2	x	x	x	x	2	x	x
COc1cccc(CNS(=O)(=O)c2cc3c(cc2Br)CC(C)N3C(C)=O)c1 (stereo unspecified)	x	x	x	x	4	x	x
O=C(NCC(c1ccccc1)c1ccccc1)[C@H](Cc1c[nH]c2ccccc12)NC1(C(=O)NC2CCCCC2)CCC1	x	x	x	x	-15	x	x
CCN(CC)c1ccc(C(=O)OCC(=O)Nc2ccccc2-c2ccccc2)cc1	-4	5	-51	77*	-4	20	51*
COc1ccc(C(=O)C2(C(=O)Nc3cc(C)cc(C)c3)CC(c3ccccn3)=NO2)cc1 (stereo unspecified)	x	x	x	x	-16	x	x
Cc1noc(C)c1COc1ccc(CC(=O)NC2CCCCCC2)cc1	-1	3	-2	2	4	3	x
SMILES	PAFAH1B2 inh	PAFAH1B3 FP inh	HTRA1 inhibitor	PAFAH2 FP inh	ABHD4 inh	pPAFAH FP inh	PAFAH2 confirm
COc1cccc(CC(=O)OCC(=O)NC2(C#N)CCCCC2)c1	1	4	9	32*	4	14	14
COc1ccc(/C=C/C(=O)OCC(=O)NCc2ccco2)cc1OC	-1	7	-5	49*	3	5	38*
O=C(COC(=O)C1=COCCO1)Nc1cccc(Oc2ccccc2)c1	5	10	-11	90*	-2	4	74*
CCOc1ncccc1C(=O)OCC(=O)Nc1cc(S(=O)(=O)N2CCCCC2)ccc1Cl	1	4	-12	68*	9	x	55*
Nc1ccc(C(=O)OCc2nc3cc4ccccc4cc3[nH]2)cc1	2	7	-11	85*	0	12	83*
Nc1c(Cl)cc(Cl)cc1C(=O)OCC(=O)N1CCCC1	6	-1	-1	0	-3	4	x
Cc1occc1C(=O)OCC(=O)Nc1ccc(F)cc1	1	5	1	73*	-12	7	62*
CCN(CC)CCn1nc2c3c(cccc3c1=O)-c1ccccc1-2	0	2	-1	5	1	4	x
O=C(O)CCN1C(=O)/C(=C/c2cccc(OCc3ccc(F)cc3)c2)SC1=S	x	x	x	x	10	x	x
Cc1ccc(S(=O)(=O)n2nc(OC(=O)c3c(F)cccc3Cl)cc2N)cc1	15	9	13	34*	-11	4	12
CCCCCC[C@@H](CCCc1ccccc1OC)CN(CCCC)S(C)(=O)=O	x	x	x	x	-1	x	x
COc1ccc(-c2noc(C3CCCN(C(=O)Nc4ccc5c(c4)OCO5)C3)n2)cc1 (stereo unspecified)	x	x	x	x	1	x	x
O=c1c(OC2OC(CO)C(O)C(O)C2OC2OC(CO)C(O)C(O)C2O)c(-c2ccc(O)cc2)oc2cc(O)cc(O)c12 (stereo unspecified)	5	3	1	1	1	11	x
COc1ccc(Br)c(C(=O)OCC(=O)NC2CCCCCCC2)c1	x	x	-12	x	-3	x	x
CC1CCCC(NC(=O)COC(=O)COc2ccc(Br)cc2)C1C (stereo unspecified)	18	4	5	-4	-2	16	x
CCCN(CC1CC1)C(=O)c1ccc(CNC(=O)c2cccc(Br)c2)cc1	x	x	x	x	-6	x	x
COc1cccc(C(=O)N[C@H](C(=O)N2CCC[C@H]2C(=O)NCCc2ccccc2Cl)c2ccccc2)c1	x	x	x	x	-8	x	x
CN(C)S(=O)(=O)c1cccc(NC(=S)N/N=C/c2cc(Br)ccc2O)c1	9	20	36	34*	14	20	20

Compound activity deposited in PubChem by The Scripps Research Institute Molecular Screening Center.
